From the RNAGym collection of RNA variant scans (doi:10.1002/anie.201605470)

B1: Osa-1-4 twister ribozyme (parent)
chain: CCGCCUAACACUGCCAAUGCCGGUCCCAAGCCCGGAUAAAAGUGGAGGGGGCGG

Variants of: B1
Assay: self-cleavage, relative activity (ratio to wild type); higher = more cleavage; co-transcriptional
How it was run: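 For each read, cleavage status was taken from whether upstream sequence was present. The reads came from an Oryza sativa twister ribozyme of 54 nucleotides, whose DNA template was synthesised with 97 % wild-type base and 1 % of each other base at the 48 positions downstream of the cleavage site. The template was transcribed in vitro at 37 °C for 2 h with co-transcriptional self-cleavage, and the RNA was reverse-transcribed using a template-switching oligonucleotide, PCR-amplified and deep-sequenced. Relative activity is the fraction cleaved normalised to wild type.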

self-cleavage, 0.88:
C33U U37C
C33U C52G
G34A U37G
G34A U37A
C33U G50U
C33U

self-cleavage, 0.09:
G35C G53U
G34U G47A
G34C G53A
G34C G53C
C33U U43G
C33U U43C
G34U G45A
G35C U12C
G35C G51A
C33U G23A
G34A G45U
G34C G42C
G34C G42A
G35A G48U
G34C U43A
C33G G50U

self-cleavage, 0.84:
G34U U37C
G35C U18A
C33U C52A

self-cleavage, 1.05:
G35A U37A

self-cleavage, 0.79:
G34U U37A
G35A U18G
G35A U18A

self-cleavage, 0.17:
G35A G42C
G35C G50U
C33U G19A

self-cleavage, 0.25:
G34C G54U
G35A G51A
G35C G44A

self-cleavage, 0.13:
G34A G47A
G34A G53U
C33U G51U
G34U G42A
C33U G53U
C33U G34U
G35C G54C
G34A G49A

self-cleavage, 0.05:
G35C G49C
G35C G49U
G35C G49A
G34C G47C
G34U G47C
G34A G53C
G34U U12G
G35C U24C
G34C G45A
G35C G47A
G35C G47C
G35C G47U
G34C G48U
G34C G48C
G35C G45A
G35C G45U
G34U G45C
C33G U12A
G34U G53C
G35C G51C
G34U G48U
C33U G45U
C33U G48C
C33G G51U
G34A G42U
G35C G48A
C33G U37C
G34U G51C
C33G G50C

self-cleavage, 0.6:
G34C U37A
G34U G35A
G34A G50C

self-cleavage, 0.87:
G34U U37G
C33U U37A

self-cleavage, 0.26:
G34U G50A
G35C G44U

self-cleavage, 0.1:
G34A G47U
G34U G47U
G34A U43G
G35C G50C
G34C G51A
G34C U12A
G34C U12C
G35A G48C
G34C U43C
C33G G54U
G34A G51U
G34A G49U
G34U G51A

self-cleavage, 0.55:
G34U G44A

self-cleavage, 0.01:
G35C U24G
C33G U24G

self-cleavage, 0.02:
G34C U24G
C33U G13C
C33U G19C

self-cleavage, 0.06:
G34A G48U
G34C G47U
G35A G45C
G35C G53C
C33U U24C
G35C U24A
G34C G49A
G34C G49C
G34C G45C
G34C G45U
G34C U24C
G34C G48A
G34C G51C
G34C G51U
G35C G51U
G34A G45C
C33U G45C
C33G G51C
C33G G51A
G35A U12G
C33G U43G
C33G U43A
G34A G51C
G34U G49C
G34A U24C
G34U G51U
C33U G19U
C33G G50A

self-cleavage, 0.53:
C33U G50C
C33U G44U

self-cleavage, 0.3:
C33U C9G

self-cleavage, 0.71:
G34A U18G
G35A G44U
G34C

self-cleavage, 0.73:
G34U G50U
G34A U18A

self-cleavage, 0.68:
G35A G53A
C33U G54U

self-cleavage, 0.45:
C33U G22C
G35C G44C

self-cleavage, 0.29:
G34A G35C
G34A G50A
C33U G44C

self-cleavage, 0.63:
C33U U18C

self-cleavage, 0.28:
G34C G35U

self-cleavage, 0.44:
G35A G42A

self-cleavage, 0.24:
G35C G50A

self-cleavage, 1.08:
C33U G22A

self-cleavage, 0.35:
C33U G51A
C33U G53A
G35A G50A

self-cleavage, 0.69:
G34A G44A

self-cleavage, 0.18:
G35A G49A
G35A G47U
G34A U24A

self-cleavage, 0.2:
C33U C9A
G35C G54A
G34C G44A

self-cleavage, 0.04:
C33G U24A
C33G U24C
C33U G13A
C33G G53U
C33U G23C
C33U G23U
C33U G48U
G34C G42U
G35C G48U
G35C G48C
C33U G30A
C33U G30C

self-cleavage, 0.77:
G35C U18G
G34A G35A

self-cleavage, 0.99:
C33U C52U

self-cleavage, 0.86:
G34A

self-cleavage, 0.03:
C33U U24G
C33G U12C
C33U G13U
C33G G53C
G35A U24G
C33G G54C
C33G U43C
C33U G30U
G34A U24G
G34U U24G

self-cleavage, 0.72:
G35C

self-cleavage, 0.46:
G35A U43A

self-cleavage, 0.8:
G34A G35U
G35A G44A

self-cleavage, 0.78:
G35A G50C

self-cleavage, 0.16:
G35A G49U
G34C G54C
G34C G44U

self-cleavage, 0.64:
G34A G54A
G34U U18A

self-cleavage, 0.43:
G34A U18C
G34C U18A

self-cleavage, 0.15:
G35A G45U
G34U U43C
G34C G54A
G34A G45A
G34A G51A
G34U U24A
G34C U18G

self-cleavage, 0.14:
C33U U24A
G34U U12A
G34U U12C
C33U G42A
G34C G44C

self-cleavage, 0.21:
C33U G34C

self-cleavage, 0.08:
G34A G47C
G34A G48A
G34A G48C
C33G U18G
C33G U18C
G35A G42U
G35A G53C
C33U G51C
C33U G35C
G34U G42C
G35C G42A
G34U G45U
G35C U12A
C33G G53A
C33U G42C
C33U U12G
G34C U12G
C33U G47A
C33U G45A
G35A U24C
G34A G42C
C33G G54A
C33G U37A
C33G U37G
C33U G49A
C33U G49U

self-cleavage, 0.23:
G34A U12A
G34C G50A

self-cleavage, 0.36:
G35C G54U
G34C U18C

self-cleavage, 0.19:
C33U U43A
G34A U43C
G34A U12C
G34C G50C

self-cleavage, 0.81:
G35A G54U
C33U U18A

self-cleavage, 0.76:
G35A G44C

self-cleavage, 0.49:
G34A G53A
C33U G35A
G34U G54U

self-cleavage, 0.93:
G35C U37A

self-cleavage, 0.7:
G34A G54C
G34A G54U

self-cleavage, 0.31:
G35A G45A
G34U G35C
G34U U18C

self-cleavage, 0.57:
G34U G54C
C33U G54A

self-cleavage, 0.56:
G35C U18C

self-cleavage, 0.92:
G35A U37C

self-cleavage, 0.52:
G34U G35U
G35A U18C

self-cleavage, 0.89:
G35A U37G
G34A U37C

self-cleavage, 0.48:
C33U U18G
G35A U12C

self-cleavage, 0.12:
G35C G53A
G35A G48A
G35A G51U
G35A U43G

self-cleavage, 1:
C33U G22U

self-cleavage, 0.58:
G34A G44U
G34A G44C
G34U U18G

self-cleavage, 0.66:
G34C U37G

self-cleavage, 0.07:
G35A G49C
G34C G47A
G34U U43G
C33G U18A
G34C G53U
G34A U12G
G34C G49U
G34C U24A
G34U G42U
C33U G53C
G35C G45C
G35C G42U
G35C G42C
C33G U12G
G35C U12G
G34U G48C
G34U G48A
C33U G42U
C33U G47C
C33U G47U
C33U G48A
G35A G51C
G34C U43G
G34A G49C
C33U G49C
G34U U24C

self-cleavage, 0.27:
G34U G53A
C33U U12A
G35A G47A

self-cleavage, 0.22:
G35A G53U
G34A U43A
C33U G34A

self-cleavage, 0.32:
G35A U24A
C33U G50A

self-cleavage, 0.9:
C33U U37G
G35A
G35A G50U

self-cleavage, 0.61:
G35A U12A
C33U G54C

self-cleavage, 0.85:
G35A G54A
G35A G54C

self-cleavage, 0.41:
G34C G50U
G35A U43C
G34U G44C

self-cleavage, 0.82:
G34U

self-cleavage, 0.65:
G34C U37C

self-cleavage, 0.5:
C33U G44A
G34U G44U

self-cleavage, 0.83:
G34A G50U

self-cleavage, 0.39:
G34U G50C
C33U C9U
G34C G35A
G34U G54A

self-cleavage, 0.11:
G34U U43A
C33U G35U
G34C G35C
G34U G53U
C33U U12C
G35A G47C
G34A G42A
G34U G49A
G34U G49U
